Measurements reported in ChEMBL document CHEMBL4265871, “Novel alkylated azoles as potent antifungals” (Eur J Med Chem, 2017).
Converted amounts (≈) assume the structure as drawn.

Legend:
[1] = Selectivity index, ratio of EC50 for toxicity in human A549 cells to MIC50 for antifungal activity against ITC and FLC-susceptible Candida albicans ATCC MYA-2876; format: cell-based; details: read-out: Selectivity Index
Procedure, shortened: (§1)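 Selectivity index is the EC50 against the mammalian line (A549 or BEAS-2B) divided by the MIC against the given fungal strain.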

[2] = Hemolytic activity in mouse erythrocytes assessed as hemolysis level at 125 ug/ml incubated for 1 hr at 37 degC; format: ADME, cell-based, Erythrocyte; details: read-out: Activity
Procedure, shortened: (§2)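 Mouse erythrocytes incubated 1 h at 37 °C with test agents over 1.95 to 125 µg/mL. Percent lysis is read for each concentration.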

[3] = system: Aspergillus flavus; assay: Antifungal activity against Aspergillus flavus ATCC MYA-3631 incubated for 48 hrs by CLSI M38-A2 protocol based method; format: functional; details: ATCC MYA-3631, 48 h, read-out: MIC100
[4] = Selectivity index, ratio of EC50 for toxicity in human A549 cells to MIC50 for antifungal activity against ITC and FLC-susceptible Candida albicans ATCC MYA-2310; format: cell-based; details: read-out: Selectivity Index; procedure, shortened: as §1
[5] = system: Candida albicans; assay: Antifungal activity against ITC and FLC-susceptible Candida albicans ATCC MYA-2310 incubated for 48 hrs by modified CLSI M27-A3 protocol based method; format: functional; details: ATCC MYA-2310, 48 h
[6] = Selectivity index, ratio of EC50 for toxicity in human A549 cells to MIC50 for antifungal activity against ITC and FLC-resistant Candida albicans ATCC 1237; format: cell-based; details: read-out: Selectivity Index; procedure, shortened: as §1
[7] = Selectivity index, ratio of […] for toxicity in human BEAS2B cells to MIC50 for antifungal activity against Aspergillus nidulans ATCC 38163; format: cell-based; details: BEAS-2B cells, read-out: Selectivity Index
[8] = system: Candida albicans; assay: Antifungal activity against Candida albicans ATCC 64124 incubated for 48 hrs by modified CLSI M27-A3 protocol based method; format: functional; details: ATCC 64124, 48 h
[9] = system: Pichia kudriavzevii; assay: Antifungal activity against Candida krusei ATCC 6258 incubated for 48 hrs by modified CLSI M27-A3 protocol based method; format: functional; details: ATCC 6258, 48 h, read-out: MIC100
Procedure, shortened: (§3)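 For C. albicans ATCC 10231, C. krusei ATCC 6258 and C. parapsilosis ATCC 22019, MIC-0 was read, meaning complete growth inhibition. For azole controls, MIC-2 (50% growth inhibition) was reported instead. Caspofungin and voriconazole were tested here; other controls came from earlier work.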

[10] = Hemolytic activity in mouse erythrocytes assessed as hemolysis level at 15.6 ug/ml incubated for 1 hr at 37 degC; format: ADME, cell-based, Erythrocyte; details: read-out: Activity; procedure, shortened: as §2
[11] = system: Candida albicans; assay: Antifungal activity against Candida albicans ATCC 10231 incubated for 48 hrs by modified CLSI M27-A3 protocol based method; format: functional; details: ATCC 10231, 48 h, read-out: MIC100; procedure, shortened: as §3
[12] = Selectivity index, ratio of EC50 for toxicity in human A549 cells to MIC for antifungal activity against Candida parapsilosis ATCC 22019
[13] = Selectivity index, ratio of EC50 for toxicity in human A549 cells to MIC50 for antifungal activity against Candida glabrata ATCC 2001; format: cell-based; details: read-out: Selectivity Index; procedure, shortened: as §1
[14] = Selectivity index, ratio of EC50 for toxicity in human A549 cells to MIC50 for antifungal activity against ITC and FLC-resistant Candida albicans ATCC MYA-1003; format: cell-based; details: read-out: Selectivity Index; procedure, shortened: as §1
[15] = system: Candida albicans; assay: Antifungal activity against ITC and FLC-resistant Candida albicans ATCC MYA-1003 incubated for 48 hrs by modified CLSI M27-A3 protocol based method; format: functional; details: ATCC MYA-1003, 48 h
Procedure, shortened: (§4)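 Because these Candida strains show trailing growth, MIC-2 was read, meaning 50% growth inhibition. Caspofungin and voriconazole were tested here; other controls came from earlier work.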

[16] = system: Aspergillus terreus; assay: Antifungal activity against Aspergillus terreus ATCC MYA-3633 incubated for 48 hrs by CLSI M38-A2 protocol based method; format: functional; details: ATCC MYA-3633, 48 h, read-out: MIC100
[17] = system: Aspergillus nidulans; assay: Antifungal activity against Aspergillus nidulans ATCC 38163 incubated for 48 hrs by CLSI M38-A2 protocol based method; format: functional; details: ATCC 38163, 48 h, read-out: MIC100
[18] = Selectivity index, ratio of EC50 for toxicity in human BEAS2B cells to MIC50 for antifungal activity against ITC and FLC-resistant Candida albicans ATCC MYA-1003; format: cell-based; details: BEAS-2B cells, read-out: Selectivity Index; procedure, shortened: as §1
[19] = Hemolytic activity in mouse erythrocytes assessed as hemolysis level at 3.9 ug/ml incubated for 1 hr at 37 degC; format: ADME, cell-based, Erythrocyte; details: read-out: Activity; procedure, shortened: as §2
[20] = Selectivity index, ratio of EC50 for toxicity in human BEAS2B cells to MIC100 for antifungal activity against Candida albicans ATCC 10231; format: cell-based; details: BEAS-2B cells, read-out: Selectivity Index; procedure, shortened: as §1
[21] = Hemolytic activity in mouse erythrocytes assessed as hemolysis level at 31.3 ug/ml incubated for 1 hr at 37 degC; format: ADME, cell-based, Erythrocyte; details: read-out: Activity; procedure, shortened: as §2
[22] = Selectivity index, ratio of […] for toxicity in human A549 cells to MIC50 for antifungal activity against Aspergillus nidulans ATCC 38163; format: cell-based; details: read-out: Selectivity Index
[23] = Selectivity index, ratio of […] for toxicity in human A549 cells to MIC50 for antifungal activity against Aspergillus terreus ATCC MYA-3633; format: cell-based; details: read-out: Selectivity Index
[24] = Selectivity index, ratio of EC50 for toxicity in human BEAS2B cells to MIC50 for antifungal activity against ITC and FLC-resistant Candida albicans ATCC 1237; format: cell-based; details: BEAS-2B cells, read-out: Selectivity Index; procedure, shortened: as §1
[25] = system: Candida albicans; assay: Antifungal activity against ITC and FLC-resistant Candida albicans ATCC 1237 incubated for 48 hrs by modified CLSI M27-A3 protocol based method; format: functional; details: ATCC 1237, 48 h; procedure, shortened: as §4
[26] = system: Nakaseomyces glabratus; assay: Antifungal activity against Candida glabrata ATCC 2001 incubated for 48 hrs by modified CLSI M27-A3 protocol based method; format: functional; details: ATCC 2001, 48 h
[27] = system: Candida parapsilosis; assay: Antifungal activity against Candida parapsilosis ATCC 22019 incubated for 48 hrs by modified CLSI M27-A3 protocol based method; format: functional; details: Lodderomyces parapsilosis, ATCC 22019, 48 h; read-out: MIC100; procedure, shortened: as §3
[28] = system: Candida albicans; assay: Antifungal activity against ITC and FLC-susceptible Candida albicans ATCC MYA-2876 incubated for 48 hrs by modified CLSI M27-A3 protocol based method; format: functional; details: ATCC MYA-2876, 48 h; procedure, shortened: as §4
[29] = Selectivity index, ratio of EC50 for toxicity in human BEAS2B cells to MIC50 for antifungal activity against Candida krusei ATCC 6258; details: BEAS-2B cells
[30] = Hemolytic activity in mouse erythrocytes assessed as hemolysis level at 7.8 ug/ml incubated for 1 hr at 37 degC; format: ADME, cell-based, Erythrocyte; details: read-out: Activity; procedure, shortened: as §2
[31] = Selectivity index, ratio of EC50 for toxicity in human BEAS2B cells to MIC50 for antifungal activity against Candida glabrata ATCC 2001; format: cell-based; details: BEAS-2B cells, read-out: Selectivity Index; procedure, shortened: as §1
[32] = Selectivity index, ratio of EC50 for toxicity in human BEAS2B cells to MIC50 for antifungal activity against ITC and FLC-susceptible Candida albicans ATCC MYA-2876; format: cell-based; details: BEAS-2B cells, read-out: Selectivity Index
Procedure, shortened: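 Ratio of the compound's EC50 against BEAS-2B cells to its MIC against the named C. albicans strain. […] For C. albicans strains other than ATCC 10231, trailing growth meant MIC-2 was taken, meaning 50% growth inhibition.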

With `CCCCCC(O)(Cn1cncn1)c1ccccc1F` (stereo unspecified) the selectivity ratio [1] was 38, the hemolysis at 1 h, 125 ug/ml [2] was 20.7% and the MIC [3] was 28.1 µM (≈ 7.79 µg/mL). For the same molecule, the selectivity ratio [4] was 38, the MIC50 [5] was 3.5 µM (≈ 0.971 µg/mL) and the selectivity ratio [6] was 38. For the same molecule, the selectivity ratio [7] was 65, the MIC50 [8] was > 113 µM and the MIC [9] was 0.22 µM (≈ 0.061 µg/mL). It also gave a hemolysis at 1 h, 15.6 ug/ml [10] of 0%, an MIC [11] of 14.1 µM (≈ 3.91 µg/mL) and a selectivity ratio [12] of 308. It also gave a selectivity ratio [13] of 38, a selectivity ratio [14] of 9 and an MIC50 [15] of 14.1 µM (≈ 3.91 µg/mL). For the same molecule, the MIC [16] was 14.1 µM (≈ 3.91 µg/mL), the MIC [17] was 1.7 µM (≈ 0.471 µg/mL) and the selectivity ratio [18] was 8. The hemolysis at 1 h, 3.9 ug/ml [19] was 0%, the selectivity ratio [20] was 8 and the hemolysis at 1 h, 31.3 ug/ml [21] was 0%. It also gave a selectivity ratio [22] of 77, a selectivity ratio [23] of 9 and a selectivity ratio [24] of 32. It also gave an MIC50 [25] of 3.5 µM (≈ 0.971 µg/mL), an MIC50 [26] of 3.5 µM (≈ 0.971 µg/mL) and an MIC [27] of 0.43 µM (≈ 0.119 µg/mL). It also gave an MIC50 [28] of 3.5 µM (≈ 0.971 µg/mL), a selectivity ratio [29] of 522 and a hemolysis at 1 h, 7.8 ug/ml [30] of 0%. The selectivity ratio [31] was 32 and the selectivity ratio [32] was 32.

`CCCCCC(O)(Cn1cncn1)c1ccc(F)cc1F` (stereo unspecified) showed a selectivity ratio [1] of 4, a hemolysis at 1 h, 125 ug/ml [2] of 45.4% and an MIC [3] of 52.8 µM (≈ 15.6 µg/mL). The selectivity ratio [4] was 4, the MIC50 [5] was 26.4 µM (≈ 7.8 µg/mL) and the selectivity ratio [6] was 4. The selectivity ratio [7] was 32, the MIC50 [8] was 26.4 µM (≈ 7.8 µg/mL) and the MIC [9] was 0.81 µM (≈ 0.239 µg/mL). It also gave a hemolysis at 1 h, 15.6 ug/ml [10] of 0.9%, an MIC [11] of 6.6 µM (≈ 1.95 µg/mL) and a selectivity ratio [12] of 1040. For the same molecule, the selectivity ratio [13] was 4, the selectivity ratio [14] was 16 and the MIC50 [15] was 6.6 µM (≈ 1.95 µg/mL). For the same molecule, the MIC [16] was > 106 µM, the MIC [17] was 3.3 µM (≈ 0.975 µg/mL) and the selectivity ratio [18] was 16. It also gave a hemolysis at 1 h, 3.9 ug/ml [19] of 0%, a selectivity ratio [20] of 16 and a hemolysis at 1 h, 31.3 ug/ml [21] of 10.1%. It also gave a selectivity ratio [22] of 32, a selectivity ratio [23] of 1 and a selectivity ratio [24] of 4. For the same molecule, the MIC50 [25] was 26.4 µM (≈ 7.8 µg/mL), the MIC50 [26] was 26.4 µM (≈ 7.8 µg/mL) and the MIC [27] was < 0.1 µM. For the same molecule, the MIC50 [28] was 26.4 µM (≈ 7.8 µg/mL), the selectivity ratio [29] was 130 and the hemolysis at 1 h, 7.8 ug/ml [30] was 0%. It also gave a selectivity ratio [31] of 4 and a selectivity ratio [32] of 4.

In the case of `CCCCC(O)(Cn1cncn1)c1ccc(Cl)cc1Cl` (stereo unspecified) [HEXACONAZOLE], the selectivity ratio [1] is reported as 16, the hemolysis at 1 h, 125 ug/ml [2] is reported as 100% and the MIC [3] is reported as 12.4 µM (≈ 3.9 µg/mL). For the same molecule, the selectivity ratio [4] was 16, the MIC50 [5] was 6.2 µM (≈ 1.95 µg/mL) and the selectivity ratio [6] was 4. For the same molecule, the selectivity ratio [7] was 130, the MIC50 [8] was 12.4 µM (≈ 3.9 µg/mL) and the MIC [9] was 0.19 µM (≈ 0.0597 µg/mL). It also gave a hemolysis at 1 h, 15.6 ug/ml [10] of 0%, an MIC [11] of 0.76 µM (≈ 0.239 µg/mL) and a selectivity ratio [12] of 1040. For the same molecule, the selectivity ratio [13] was 8, the selectivity ratio [14] was 32 and the MIC50 [15] was 3.1 µM (≈ 0.974 µg/mL). The MIC [16] was 3.1 µM (≈ 0.974 µg/mL), the MIC [17] was 0.76 µM (≈ 0.239 µg/mL) and the selectivity ratio [18] was 32. For the same molecule, the hemolysis at 1 h, 3.9 ug/ml [19] was 0%, the selectivity ratio [20] was 130 and the hemolysis at 1 h, 31.3 ug/ml [21] was 0%. For the same molecule, the selectivity ratio [22] was 130, the selectivity ratio [23] was 32 and the selectivity ratio [24] was 4. The MIC50 [25] was 24.8 µM (≈ 7.79 µg/mL), the MIC50 [26] was 12.4 µM (≈ 3.9 µg/mL) and the MIC [27] was < 0.1 µM. The MIC50 [28] was 6.2 µM (≈ 1.95 µg/mL), the selectivity ratio [29] was 522 and the hemolysis at 1 h, 7.8 ug/ml [30] was 0%. The selectivity ratio [31] was 8 and the selectivity ratio [32] was 16.
